Assay results reported in publication PMC9909794 (ACS Omega, 2023).

Key:
integrin αvβ3 = settings: cited from earlier work
integrin αvβ5 = settings: cited from earlier work
[1] = system: human dermal fibroblasts (HDFs); experiment: Cell adhesion assay on peptide-BSA-coated plates, HDFs; type: cell-based; settings: peptides conjugated at 0.125 μM and 1 μM; 5 × 10^3 cells/well; 1 h
Outline: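 HDFs grown in DMEM with 10% FBS and penicillin/streptomycin, detached with 0.05% trypsin–EDTA, and suspended in 0.1% BSA/DMEM. Plates coated with Mal-BSA (10 μg/mL in water; 30 min, 37 °C), then Cys-PPP-spacer amide peptides in 100 mM HEPES pH 7 for 2 h. After 1 h adhesion, cells fixed and stained with crystal violet. Counts averaged over nine 0.77 mm2 fields; mean ± SE, three independent experiments.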

Row | Substance | Affinity for integrin αvβ3 relative to linear RGD peptides (integrin αvβ3) | Affinity for integrin αvβ5 relative to linear RGD peptides (integrin αvβ5) | Effect of the X3 amino acid on cell adhesion activity, HDFs [1]
1 | c(RGDf(NMe)V) [cilengitide] | much higher affinity | much higher affinity | 
2 | CPPP-RGDNYI |  |  | negligible
3 | CPPP-RGDNYP |  |  | negligible
